Measured values as given in ChEMBL document CHEMBL5385940 (J Nat Prod, 2024).
The source made the active and inactive calls. The rule behind the calls is not given here.

Tests used:
[1] = Cytotoxicity against mouse 3T3-L1 cells assessed as cell viability at 10 uM incubated for 48 hrs by CCK-8 assay relative to control; type: toxicity, cell-based; conditions: read-out: Activity
Summary of the method: (§1)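 3T3-L1 preadipocytes seeded at 1 × 10^3 cells/well and left 12 h, then exposed to alkaloids for 48 h. Viability by CCK-8, absorbance at 450 nm, relative to control. Lovastatin 5 μM included. Mean ± SD, n = 3.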

3T3-L1 [2] = experiment: Anti-adipogenic activity in mouse 3T3-L1 preadipocytes assessed as inhibition of lipid accumulation incubated for 6 days by Nile Red staining based fluorescence microscopic analysis; type: functional, cell-based; conditions: time 6.0 day
[3] = Cytotoxicity against mouse 3T3-L1 cells transfected with Lenti-PPARgamma-Luc reporter assessed as cell viability at 10 uM incubated for 48 hrs by CCK-8 assay relative to control; type: toxicity, cell-based; conditions: read-out: Activity
Summary of the method: (§2)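 3T3-L1-Lenti-PPARγ-Luc reporter cells (lentivirus-transduced) exposed to alkaloids at a range of concentrations. Viability by CCK-8, absorbance at 450 nm, relative to control, used to set maximum noncytotoxic concentrations. Triplicate.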

[4] = Cytotoxicity against mouse 3T3-L1 cells transfected with Lenti-PPARgamma-Luc reporter assessed as cell viability at 25 uM incubated for 48 hrs by CCK-8 assay relative to control; type: toxicity, cell-based; conditions: read-out: Activity; summary of the method: as §2
[5] = Cytotoxicity against mouse 3T3-L1 cells transfected with Lenti-PPARgamma-Luc reporter assessed as cell viability at 1 uM incubated for 48 hrs by CCK-8 assay relative to control; type: toxicity, cell-based; conditions: read-out: Activity; summary of the method: as §2
[6] = Cytotoxicity against mouse 3T3-L1 cells transfected with Lenti-PPARgamma-Luc reporter assessed as cell viability at 5 uM incubated for 48 hrs by CCK-8 assay relative to control; type: toxicity, cell-based; conditions: read-out: Activity; summary of the method: as §2
[7] = Cytotoxicity against mouse 3T3-L1 cells assessed as cell viability at 5 uM incubated for 48 hrs by CCK-8 assay relative to control; type: toxicity, cell-based; conditions: read-out: Activity; summary of the method: as §1
[8] = Cytotoxicity against mouse 3T3-L1 cells assessed as cell viability at 20 uM incubated for 48 hrs by CCK-8 assay relative to control; type: toxicity, cell-based; conditions: read-out: Activity; summary of the method: as §1
3T3-L1 [9] = experiment: Anti-adipogenic activity in mouse 3T3-L1 cells transfected with Lenti-PPARgamma-Luc reporter assessed as inhibition of PPARgamma expression by luminescence based microplate reader analysis; type: functional, cell-based
[10] = Cytotoxicity against mouse 3T3-L1 cells transfected with Lenti-PPARgamma-Luc reporter assessed as cell viability at 15 uM incubated for 48 hrs by CCK-8 assay relative to control; type: toxicity, cell-based; conditions: read-out: Activity; summary of the method: as §2
[11] = Cytotoxicity against mouse 3T3-L1 cells assessed as cell viability at 15 uM incubated for 48 hrs by CCK-8 assay relative to control; type: toxicity, cell-based; conditions: read-out: Activity; summary of the method: as §1
[12] = Cytotoxicity against mouse 3T3-L1 cells transfected with Lenti-PPARgamma-Luc reporter assessed as cell viability at 0.1 uM incubated for 48 hrs by CCK-8 assay relative to control; type: toxicity, cell-based; conditions: read-out: Activity; summary of the method: as §2
[13] = Cytotoxicity against mouse 3T3-L1 cells transfected with Lenti-PPARgamma-Luc reporter assessed as cell viability at 30 uM incubated for 48 hrs by CCK-8 assay relative to control; type: toxicity, cell-based; conditions: read-out: Activity; summary of the method: as §2
[14] = Cytotoxicity against mouse 3T3-L1 cells assessed as cell viability at 25 uM incubated for 48 hrs by CCK-8 assay relative to control; type: toxicity, cell-based; conditions: read-out: Activity; summary of the method: as §1
[15] = Cytotoxicity against mouse 3T3-L1 cells transfected with Lenti-PPARgamma-Luc reporter assessed as cell viability at 20 uM incubated for 48 hrs by CCK-8 assay relative to control; type: toxicity, cell-based; conditions: read-out: Activity; summary of the method: as §2
3T3-L1 [16] = experiment: Inhibition of adipogenesis in mouse 3T3-L1 cells assessed as downregulation of PPARgamma relative protein level […] by Western blot analysis; type: functional, cell-based
Summary of the method: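 Differentiated 3T3-L1 adipocytes treated with alkaloids at several doses. Lysed in RIPA with PMSF on ice for 30 min. Proteins transferred to PVDF and blocked with 5% skim milk for 2 h at 25 °C. Primary antibody 2 h, HRP secondary 1 h. PPARγ protein level expressed relative to control. n = 3.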

[17] = Cytotoxicity against mouse 3T3-L1 cells assessed as cell viability at 50 uM incubated for 48 hrs by CCK-8 assay relative to control; type: toxicity, cell-based; conditions: read-out: Activity; summary of the method: as §1
[18] = Cytotoxicity against mouse 3T3-L1 cells assessed as cell viability at 100 uM incubated for 48 hrs by CCK-8 assay relative to control; type: toxicity, cell-based; conditions: read-out: Activity; summary of the method: as §1

Structure (SMILES)	viability at 48 h, 10 µM [1] [%]	Activity (3T3-L1 [2])	viability at 48 h, 10 µM [3] [%]	viability at 48 h, 25 µM [4] [%]	viability at 48 h, 1 µM [5] [%]	viability at 48 h, 5 µM [6] [%]	viability at 48 h, 5 µM [7] [%]	viability at 48 h, 20 µM [8] [%]	Activity (3T3-L1 [9])	viability at 48 h, 15 µM [10] [%]	viability at 48 h, 15 µM [11] [%]	viability at 48 h, 0.1 µM [12] [%]	viability at 48 h, 30 µM [13] [%]	viability at 48 h, 25 µM [14] [%]	viability at 48 h, 20 µM [15] [%]	inhibition (3T3-L1 [16])	viability at 48 h, 50 µM [17] [%]	viability at 48 h, 100 µM [18] [%]
COc1cc2c(cc1O)[C@@H](Cc1ccc(O)c(Oc3cc4c(cc3OC)CCN(C)[C@@H]4Cc3ccc(O)cc3)c1)N(C)CC2	> 80	Dose-Dependent Effect	> 80	< 80	> 80	> 80	> 80	> 80	Dose-Dependent Effect	> 80	> 80	> 80	< 80	< 80	> 80	Active	–	–
COc1cc2c(cc1O)C(Cc1ccc(O)c(-c3c(O)c(OC)cc4c3C(Cc3ccc(O)cc3)N(C)CC4)c1)N(C)CC2 (stereo unspecified)	> 80	–	–	–	–	–	> 80	–	–	–	–	–	–	> 80	–	–	> 80	> 80
